From ChEMBL document CHEMBL1649102, “Stereochemical survey of digitoxin monosaccharides: new anticancer analogues with enhanced apoptotic activity and growth inhibitory effect on human non-small cell lung cancer cell” (ACS Med Chem Lett, 2011)

Assay: Growth inhibition of human NCI60 cells
Format: functional
Method in brief: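 NCI-60 cell lines grown in RPMI 1640 with 5% FBS and 2 mM L-glutamine, plated at 5,000–40,000 cells/well and preincubated 24 h. Time-zero plates were TCA-fixed. Drug was given at five concentrations (10-fold or ½-log dilutions from DMSO stock) for 48 h at 37°C. Cells were TCA-fixed, stained with SRB, and read at 515 nm. GI50 is where [(Ti−Tz)/(C−Tz)]×100 = 50.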

Structure (SMILES)	GI50
C[C@@H]1O[C@H](O[C@H]2CC[C@@]3(C)[C@H](CC[C@@H]4[C@@H]3CC[C@]3(C)[C@@H](C5=CC(=O)OC5)CC[C@]43O)C2)C[C@@H](O)[C@H]1O	> 50 nM
C[C@@H]1O[C@H](O[C@H]2CC[C@@]3(C)[C@H](CC[C@@H]4[C@@H]3CC[C@]3(C)[C@@H](C5=CC(=O)OC5)CC[C@]43O)C2)C[C@H](O)[C@H]1O	1 nM
C[C@H]1O[C@@H](O[C@H]2[C@@H](O)C[C@H](O[C@H]3CC[C@@]4(C)[C@H](CC[C@@H]5[C@@H]4CC[C@]4(C)[C@@H](C6=CC(=O)OC6)CC[C@]54O)C3)O[C@@H]2C)C[C@H](O)[C@@H]1O	50 nM
